ABCG2 block – ABCG2 efflux pump inhibitors, primary screen, multiplex with ABCB1, IgMXP3 cells, flow cytometry; Broad substrate specificity ATP-binding cassette transporter ABCG2 (Homo sapiens), Q9UNQ0; JC-1 efflux; inhibition, % at 6.6 µM; hit rate 0.1% among 190,000;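 active means inhibition above 80%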
Target sequence (Q9UNQ0 whole entry, looked up): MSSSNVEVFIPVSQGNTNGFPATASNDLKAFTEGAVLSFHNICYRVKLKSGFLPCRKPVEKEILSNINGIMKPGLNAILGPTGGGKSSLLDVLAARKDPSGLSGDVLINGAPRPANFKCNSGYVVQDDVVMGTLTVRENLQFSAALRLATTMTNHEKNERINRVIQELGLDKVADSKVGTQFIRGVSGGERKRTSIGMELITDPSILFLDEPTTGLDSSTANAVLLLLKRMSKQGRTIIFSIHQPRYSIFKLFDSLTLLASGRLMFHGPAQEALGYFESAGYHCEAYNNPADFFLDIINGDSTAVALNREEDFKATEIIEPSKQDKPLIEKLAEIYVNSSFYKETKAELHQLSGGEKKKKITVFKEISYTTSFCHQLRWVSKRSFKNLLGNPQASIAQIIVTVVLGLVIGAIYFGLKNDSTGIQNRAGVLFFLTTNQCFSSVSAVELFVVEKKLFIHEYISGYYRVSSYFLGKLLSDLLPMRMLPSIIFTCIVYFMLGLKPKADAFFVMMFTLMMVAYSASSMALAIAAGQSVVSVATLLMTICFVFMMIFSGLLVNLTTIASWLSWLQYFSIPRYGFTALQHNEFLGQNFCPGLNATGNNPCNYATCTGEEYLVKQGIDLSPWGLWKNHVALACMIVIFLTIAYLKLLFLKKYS
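Incubation: cells with compound and JC-1, 10 min at 25 °C, rotating, no wash / Test system: IgMXP3 (ABCG2) plus far-red-tagged CCRF-Adr (ABCB1) cells / Compound dosing: one concentration, 6.6 µM final / Also added: JC-1 fluorescent substrate / Evaluation: efflux inhibition in percent versus controls / Detection: flow cytometry, 530 nm JC-1 signal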
Diaphorase act – compounds boosting diaphorase resazurin reduction – biochemical, uHTS, resorufin fluorescence, counter-screen for diaphorase-coupled primary assays, primary screen; Diaphorase/resazurin coupled assay, 16 min; stronger effect = higher value; 1 = vehicle wells, 0 = NADH-free wells; activation factor at 20 µM; hit rate 0.005% among 190,000;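 active means diaphorase activity raised at least twofold by the compound at 20 µM; inactive means activation factor below 2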
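Material: Purified diaphorase enzyme from Clostridium kluyveri | Buffer or medium: 50 mM HEPES pH 7.4 with 4.542 mM MgCl2, 0.005% Tween 20 | Times: 16 min enzyme reaction, ambient temperature | Signal: Red resorufin fluorescence at 544/590 nm excitation/emission | Measure: Increased resorufin signal from activators or reducing compounds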
HMGR II inh – inhibitors of E. faecalis class II HMGR, primary screen, biochemical, Enterococcus faecalis; AID 1066, 2008; purified E. faecalis HMGR, NADPH absorbance 340 nm kinetic; inhibition, % at 10 µM; hit rate 0.41% among 190,000; HMG-CoA reductase (Enterococcus faecalis, mvaE);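 active means inhibition above a set limit, the median over all tested compounds plus 3 SD, cut at about 9.5% in these data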;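 further: enzyme runs in reverse so mevalonate oxidation gives rising NADPH absorbance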
NCF1 inh – p47phox/p22phox peptide binding inhibitors, primary screen, biochemical, uHTS, NADPH oxidase regulatory subunit; Neutrophil cytosol factor 1 (Homo sapiens), P14598; fluorescence polarization, 2 h; inhibition, % at 24.7 µM; hit rate 0.53% among 220,000;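 active means inhibition above about 30%, limit read from the data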
Diaphorase inh – diaphorase inhibitors and chemical oxidizers, primary screen, counter-screen for diaphorase-coupled primary assays, biochemical, uHTS, resorufin fluorescence. AID 1217, 2008. inhibition, % at 20 µM. diaphorase resazurin-to-resorufin fluorescence, NADH, 16 min; bacterial (C. kluyveri) enzyme, not human. hit rate 0.69% among 190,000;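 active means primary screen inhibition at 20 µM above a set limit, cut at about 50% in these data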
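System: Diaphorase enzyme from Clostridium kluyveri | Amount: Enzyme working solution with 0.14 U/mL diaphorase | Benchmarks: No-NADH positive control and DMSO neutral control | Signal: Fluorescence of resorufin formed from resazurin, Ex 544/Em 590 nm | Schedule: 16-min room-temperature incubation before reading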
ABCB1 inh – ABCB1 efflux pump inhibitors, primary screen, cell-based, multiplex, flow cytometry, ABCG2 counter-screen; ATP-dependent translocase ABCB1 (Homo sapiens), P08183; CCRF-Adr cells, JC-1 efflux; inhibition, % at 6.6 µM; hit rate 0.067% among 190,000; AID 1326, 2008; in the data active means inhibition above about 40%;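 further: higher value means more JC-1 retained so stronger ABCB1 efflux block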
Numbers stand for hits; i = inactive; nt = no result given; + = active, no number. An excerpt weighted towards active compounds, which were near 1.6% of everything screened.

SMILES	ABCG2 block	Diaphorase act	HMGR II inh	NCF1 inh	Diaphorase inh	ABCB1 inh
COCCNc1nc(-c2cc(C)n(CCc3ccc(OC)cc3)c2C)cs1	i	i	i	i	i	i
Nc1[nH]n2c(=O)cc(-c3ccccc3)nc2c1N=Nc1ccc2c(c1)OCO2	i	i	i	i	68	i
COc1ccc(C2CCCN2C(=S)Nc2cccc(C)c2)cc1OC (stereo unspecified)	i	i	i	nt	i	i
Cn1nc([N+](=O)[O-])nc1Sc1nnnn1-c1ccc(C(=O)O)cc1	i	i	16.5	i	i	i
CC(Nc1ccc2c(c1)OCCO2)C(=O)Nc1ccc2c(c1)OCO2 (stereo unspecified)	i	i	i	i	i	i
N#Cc1cnc(NOCc2ccc(Cl)cc2)nc1	i	i	9.6	i	i	i
CCOc1ccc(Cn2c(=O)oc3ccc(C)cc32)cc1OC	i	i	i	i	i	i
O=C(/C=C/c1ccncc1)c1ccc(NC(=O)c2ccccc2F)cc1	i	i	i	30	i	i
O=[N+]([O-])c1ccc(-c2csc3[n+]2CCS3)cc1	i	i	i	i	i	i
O=C(CSc1nnc(C2COc3ccccc3O2)o1)Nc1nccs1 (stereo unspecified)	i	i	i	37.4	i	i
Cc1ccc(S(=O)(=O)NCC(=O)N(c2ccccc2)C(C(=O)NCc2ccccc2)c2ccco2)cc1 (stereo unspecified)	i	i	i	i	50.8	i
O=C(O)c1cccc(NS(=O)(=O)c2ccc(-c3ccc(S(=O)(=O)Nc4cccc(C(=O)O)c4)cc3)cc2)c1	i	i	i	i	50.9	i
CC(C)(C)c1cc(OS(C)(=O)=O)ccc1O	i	i	i	32	i	i
O=C(COc1ccc(Cl)cc1)NCCN1CCCCC1	i	i	10	i	i	i
CN(C)Cc1cc(C(C)(C)C)c(O)c(C(C)(C)C)c1	i	i	i	i	i	i
CCOC(=O)C1CCN(S(=O)(=O)c2ccc(NC(C)=O)c(Cl)c2)CC1	nt	nt	nt	i	nt	nt
Nc1ccccc1NC1CCCCC1	i	i	i	i	82	i
COc1ccc(OC)c(NC(=O)NNC(=O)CCCOc2ccc(Cl)cc2C)c1	i	i	16	i	i	i
Cc1cccc(NC(=S)NCCN2CCOCC2)c1C	i	i	i	i	i	i
COc1cc2c(cc1OC)C(c1ccccc1)N(S(C)(=O)=O)CC2 (stereo unspecified)	i	i	i	i	82	i
CCn1c(C)c(C(C)=O)c(N2CCN(c3ccc(F)cc3)CC2)nc1=S	i	i	i	i	i	i
O=C(c1ccc(CNc2c(N3CCCC3)c(=O)c2=O)cc1)N1CCN(C2CCCCC2)CC1	i	i	i	34.8	i	i
Cc1ccccc1NC(=O)Cn1c(O)c(N=NC(=O)c2ccccc2O)c2ccccc21	i	i	i	50	i	i
O=C(c1cccc(S(=O)(=O)Nc2cccc(C(F)(F)F)c2)c1)N1CCCCC1	i	i	i	i	i	i
Cc1cc(C)c(NC(=O)c2sc3nc(C)[nH]c(=O)c3c2C)c(C)c1	i	i	i	nt	i	i
SMILES	ABCG2 block	Diaphorase act	HMGR II inh	NCF1 inh	Diaphorase inh	ABCB1 inh
CCN(CC)c1ccc(NC(=O)Cn2c(C(C)NC(=O)c3ccccc3)nc3ccccc32)cc1 (stereo unspecified)	i	i	i	39	i	i
Cc1ccc(CN(Cc2cc3cc4c(cc3[nH]c2=O)OCCO4)Cc2nnnn2Cc2ccco2)cc1	i	i	i	i	57.8	i
CCOC(=O)c1c(C)[nH]c2cc(Br)c(O)cc12	i	i	i	i	i	i
CCCCCCCCC[n+]1cccc2c3ccccc3ccc21	i	i	i	i	i	i
Cc1cc(-c2nc3c4c5c(sc4[nH]c(=O)n3n2)CCC5)c(C)o1	i	i	i	i	57	i
CCN(CCO)c1ncnc2c1sc1nc(CC(C)C)c3c(c12)CC(C)(C)OC3	i	i	9.7	i	i	i
Cc1cc(N)n(-c2nc3ccccc3s2)n1	i	nt	9.6	i	nt	i
CC(C)(C)C1=CC(=O)C(=O)C(C(C)(C)C)=C1	i	i	i	i	73	i
Nn1cnnc1N/N=C\c1ccc(-c2ccccc2[N+](=O)[O-])o1	i	i	i	i	87.9	i
CCCCNC(=O)c1ccccc1NC(=O)CCSc1ccccc1	i	i	15	i	i	i
O=C1NC(=O)/C(=C/C(=O)N2CCOCC2)S1	i	i	13.5	i	i	i
O=C(O)C1CCCN1c1ncccn1 (stereo unspecified)	i	i	i	78.3	i	i
N#Cc1ccccc1Cn1c(=O)n(Cc2ccc(C(=O)NCc3ccco3)cc2)c(=O)c2ccccc21	i	i	i	30.5	i	i
CCN(CC)c1ccc(/C=C2\CCC(/C=C(\C#N)C(=O)Nc3ccccc3F)=C2N2CCOCC2)cc1	i	i	i	120	i	i
CCOC(=O)c1c(NC(=O)C2C3CCC(O3)C2C(=O)O)sc(C)c1-c1ccc(C)cc1 (stereo unspecified)	i	i	i	i	52	i
CCOC(=O)C1=C(O)CSC1=Nc1ccc(Cl)cc1	i	i	i	+	i	i
Cc1cccc2cc3c(N)c(C(=O)N4CCOCC4)sc3nc12	i	i	i	i	i	i
Cc1noc(C)c1C(c1ccccc1)c1ccccc1	i	i	i	i	i	i
CC(=O)c1ccc(NC(=O)c2ccc(C)c(Br)c2)cc1	i	i	i	i	94	i
O=C(COC(=O)c1cccc(S(=O)(=O)N2CCc3ccccc3C2)c1)NCc1ccco1	i	i	i	i	i	i
CC(C)(C)c1cc(CN(CCO)CCO)cc(C(C)(C)C)c1O	i	i	i	i	70	i
CCN1c2ccccc2N(C)C1(C)c1ccccc1 (stereo unspecified)	i	i	i	63	59	i
CCOC(=O)c1c(C)n(-c2ccc(C)cc2)c2c(CC(C)=O)c(Br)c(OC)c(O)c12	i	i	i	i	i	i
Fc1ccc(-c2csc3[n+]2CCS3)cc1	i	i	16.7	i	i	i
CCOC(=O)c1c(NC(=O)CSc2nc3cccnc3n2C)sc(C(C)=O)c1C	i	i	i	i	i	i
COc1ccc(NS(=O)(=O)c2ccc(N3CCOCC3)c(NC(=O)c3ccc(F)cc3)c2)cc1	i	i	i	i	i	i
